What all share (format): functional, cell-based
The test system of assay [1] is CCRF-CEM. Put plainly: Antiproliferative activity against human CEM cells after 72 hrs by MTT assay. In short, it runs like this: (§1)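 MTT read-out of tumour cell proliferation after 72 h of drug exposure. IC50 is the drug concentration giving 50% inhibition of proliferation. Each experiment was repeated three times under identical conditions.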
The test system of assay [2] is CCRF-CEM. In words: Cell cycle arrest in human CEM cells assessed as accumulation at G2/M phase at 0.69 uM after 12 hrs by flow cytometry. The method in brief:
(§2)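 CEM cells were left untreated or drug-exposed for 12 h at 37 °C, then collected, fixed in methanol and DNA-stained with a fluorescent dye. Cell-cycle distribution was read by flow cytometry using a conventional cell cycle protocol, with untreated cells as reference.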

Assay [3] has as its system SMMC-7721. Put plainly: Antiproliferative activity against human SMMC7721 cells after 72 hrs by MTT assay. The conditions noted are these: SMMC-7721, 72 h. In short, it runs like this: as §1
Background: Tetrazolium assays rely on reduction of a dye to a coloured formazan, in cell work by metabolically active cells.

For assay [4], the system named is CCRF-CEM. In words: Effect on necrosis-mediated morphological changes in human CEM cells assessed as destruction of cytoplasm and nucleic membrane at 0.69 uM after 12 hrs by Giemsa staining. The method in brief: (§3)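 After 12 h of drug incubation, CEM cells were spun onto slides by cytospin, air-dried, fixed with methanol and Giemsa-stained. Morphology was examined at 400× magnification.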

For assay [5], the system named is Bel-7402. In words: Antiproliferative activity against human Bel7402 cells after 72 hrs by MTT assay. The conditions noted are these: Bel-7402, 72 h. The method in brief:
as §1

In assay [6] the test system is HepG2. In words: Antiproliferative activity against human HepG2 cells after 72 hrs by MTT assay. The conditions noted are these: HepG2, 72 h. In short, it runs like this: as §1
Assay [7] relates to CCRF-CEM. In words: Effect on necrosis-mediated morphological changes in human CEM cells assessed as destruction of cytoplasm and nucleic membrane at IC75 after 12 hrs by Giemsa staining. The method in brief:
as §3

Assay [8] relates to CCRF-CEM. In words: Cell cycle arrest in human CEM cells assessed as accumulation at G2/M phase at 3.2 uM after 12 hrs by flow cytometry. The conditions noted are these: 0.1 uM, in the assay text read “0.1 uM” for “3.2 uM”. The method in brief:
as §2
(A flow cytometer gives signals particle by particle.)

Assay [9] concerns CCRF-CEM. In words: Cell cycle arrest in human CEM cells assessed as accumulation at G2/M phase at 0.1 uM after 12 hrs by flow cytometry. In short, it runs like this:
as §2

Assay [10] has as its system CCRF-CEM. In words: Effect on apoptosis-mediated morphological changes in human CEM cells at 3.2 uM after 12 hrs by Giemsa staining. In short, it runs like this:
as §3

Structures are written as SMILES. pIC50: −log10 of the molar value. Active and inactive are the calls of the source. The calls are words filed in the database; no cut-off is given here. Bounds are passed on as bounds.

The term pIC50 denotes −log10 of the IC50, conventionally taken in molar units. In assay [1], `O=C(CBr)Nc1cccc(C(=O)NC(=O)Nc2ccc3c(c2)OCO3)c1` gave a pIC50 of 5.82.
Same read-out and setting: with `CC(Br)C(=O)Nc1cccc(C(=O)NC(=O)Nc2ccc3c(c2)OCO3)c1` (configuration not stated) the figure was 4.92.
In assay [1], `CNC(=O)NC(=O)c1cccc(NC(=O)CBr)c1` gave a pIC50 of 5.50.
On to `COc1cc(NC(=O)NC(=O)c2cccc(NC(=O)CBr)c2)cc(OC)c1OC`, for which the outcome in assay [2] was inactive. Besides, the pIC50 was 6.17 in [3], 6.48 in assay [1], 5.85 in assay [5] and 6.09 in assay [6]. Further, in assay [4], the result was Active.
With `CNC(=O)NC(=O)c1cccc(NC(=O)C(C)Br)c1` (configuration not stated), the pIC50 in assay [1] is 5.03.
Same read-out and setting: with `NC(=O)NC(=O)Cc1cccc(NC(=O)CCl)c1` the figure was 4.90.
Consider `O=C(CBr)Nc1cccc(C(=O)NC(=O)Nc2ccccn2)c1`, for which the pIC50 in assay [3] is 6.03; in [1], 6.15; in assay [5], 5.92; in assay [6] it was 6.05. In addition, the outcome in assay [7] was Active.
`O=C(CBr)Nc1cccc(C(=O)NC(=O)Nc2ccccc2)c1` had a pIC50 in assay [1] of 5.30.
For the compound `COc1cc(NC(=O)NC(=O)c2cccc(NC(=O)C(C)Br)c2)cc(OC)c1OC` (configuration not stated), the pIC50 in assay [1] was 5.88. This pIC50 is 0.58 log units higher than that of the compound before.
Still for that read-out and setting: with `CC(Br)C(=O)Nc1cccc(C(=O)NC(=O)Nc2ccccc2)c1` (configuration not stated) the figure was < 4.70; with `NC(=O)NC(=O)/C=C/c1cccc(NC(=O)CBr)c1`, 5.86; with `CNC(=O)NC(=O)c1cccc(NC(=O)C(C)Cl)c1` (configuration not stated), < 4.70.
With `CC(Br)C(=O)Nc1cccc(CC(=O)NC(N)=O)c1` (configuration not stated), the pIC50 in [1] was < 4.70.
Turning to `CC[C@]1(O)C[C@H]2CN(CCc3c([nH]c4ccccc34)[C@@](C(=O)OC)(c3cc4c(cc3OC)N(C=O)[C@H]3[C@@](O)(C(=O)OC)[C@H](OC(C)=O)[C@]5(CC)C=CCN6CC[C@]43[C@@H]65)C2)C1` [VINCRISTINE], the pIC50 in [3] is 4.28; in assay [5], 7.40. For the same compound, the result in assay [8] and in [9] was Active.
`CC(Br)C(=O)Nc1cccc(C(=O)NC(=O)Nc2ccccn2)c1` (configuration not stated) showed a pIC50 in assay [1] of 5.21.
Still for that read-out and setting: with `CNC(=O)NC(=O)c1cccc(NC(=O)CCl)c1` the figure was 5.04.
As for `CC(Br)C(=O)Nc1cccc(C(=O)NC(N)=O)c1` (configuration not stated), the pIC50 is 5.03 in assay [3], 5.95 in assay [5] and 5.92 in assay [6]. The outcome in assay [10] was Active.

The values are drawn from ChEMBL document CHEMBL1143300, “Synthesis and activity evaluation of benzoylurea derivatives as potential antiproliferative agents” (Bioorg Med Chem Lett, 2009).
